How the values were obtained:
[1] = Cardiotonic activity in guinea pig left atrial muscles assessed as minimum positive inotropic effective concentration causing myocardial contraction; assay type: functional, Cavia porcellus, Muscle tissue
Summary of the method: (§1)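 Guinea pig left atrial or right ventricular strips were perfused with Tyrode's solution, held at 1 g tension and paced at 2 Hz (2 ms, twice threshold). After about 60 min stabilisation, drug was added cumulatively. PIECmin was recorded as the lowest concentration that increased myocardial contraction.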

[2] = Cardiotonic activity in guinea pig right ventricular muscles assessed as minimum positive inotropic effective concentration causing myocardial contraction; assay type: functional, Cavia porcellus, Muscle tissue; summary of the method: as §1
[3] = Cardiotonic activity in guinea pig left atrial muscles assessed as maximum positive inotropic effective concentration causing myocardial contraction relative to basal level; assay type: functional, Cavia porcellus, Muscle tissue
Summary of the method: (§2)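 Isolated left atrial or right ventricular strips from adult guinea pigs (300–500 g; pentobarbital 25 mg/kg i.p.; heart retrogradely perfused with Tyrode's, pH not stated). Tissue held at 1 g tension, paced at 2 Hz (2 ms pulses, twice threshold), stabilised about 60 min, then given cumulative drug additions. Maximal inotropic effect taken at the concentration just before arrhythmia onset.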

[4] = Cardiotonic activity in guinea pig right ventricular muscles assessed as maximum positive inotropic effective concentration causing myocardial contraction relative to basal level; assay type: functional, Cavia porcellus, Muscle tissue; summary of the method: as §2
[5] = Safety index, ratio of arrhythmogenic concentration to minimum positive inotropic effective concentration causing myocardial contraction in guinea pig left atrial muscles; assay type: toxicity, tissue-based, Cavia porcellus, Muscle tissue; conditions: for selectivity ratio: isolated left atrial muscles
Summary of the method: (§3)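 Paced guinea pig left atrial or right ventricular strips (1 g tension, 2 Hz) received cumulative drug addition. The lowest concentration raising contraction (PIECmin) and the concentration inducing arrhythmia were both recorded. Safety index was calculated as the ratio of the arrhythmogenic concentration to PIECmin.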

[6] = Safety index, ratio of arrhythmogenic concentration to minimum positive inotropic effective concentration causing myocardial contraction in guinea pig right ventricular muscles; assay type: toxicity, tissue-based, Cavia porcellus, Muscle tissue; conditions: for selectivity ratio: isolated right ventricular muscles; summary of the method: as §3

Row | Structure (SMILES) | Activity [1] [µM] | Activity [2] [µM] | Activity [3] [%] | Activity [4] [%] | selectivity ratio [5] | selectivity ratio [6] | Ratio [5] | Ratio [6]
1 | C[C@]12CC[C@H]3[C@@H](CC[C@]4(O)C[C@@H](O)CC[C@]34CO)[C@@]1(O)CC[C@@H]2C1=CC(=O)OC1 [STROPHANTHIDOL] | 1.25 | 0.3 | 205 | 408 | 6.3 | 65 |  | 
2 | C[C@@H]1O[C@H](O[C@H]2CC[C@@H]3[C@H]4CC[C@]5(C)[C@@H](C6=CC(=O)OC6)CC[C@]5(O)[C@@H]4CC[C@]3(O)C2)[C@H](O)[C@H](O)[C@H]1O [ANTIAROSIDE I] | 0.83 | 0.67 | 562 | 1246 | 6.7 | 10.7 |  | 
3 | C[C@@H]1O[C@H](O[C@H]2CC[C@@]3(C(=O)O)[C@H](CC[C@@H]4[C@@H]3CC[C@]3(C)[C@@H](C5=CC(=O)OC5)CC[C@]43O)C2)[C@H](O)[C@H](O)[C@H]1O [ANTIAROSIDE E] | 0.42 | 1.33 | 264 | 230 | 10 | 7.7 |  | 
4 | C[C@@H]1O[C@H](O[C@H]2CC[C@]3(C)[C@H]4CC[C@]5(C)[C@@H](C6=CC(=O)OC6)CC[C@]5(O)[C@@H]4CC[C@]3(O)C2)[C@H](O)[C@H](O)[C@H]1O [PERIPLORHAMNOSIDE] | 0.05 | 0.25 | 381 | 355 | 11 | 8.8 |  | 
5 | C[C@@H]1O[C@H](O[C@H]2CC[C@]3(C=O)[C@H]4C[C@@H](O)[C@]5(C)[C@@H](C6=CC(=O)OC6)CC[C@]5(O)[C@@H]4CC[C@]3(O)C2)[C@H](O)[C@H](O)[C@H]1O | 1 | 2 | 243 | 250 | 10 | 15 |  | 
6 | C[C@@H]1O[C@H](O[C@H]2CC[C@@]3(C(=O)O[C@@H]4O[C@H](CO)[C@@H](O)[C@H](O)[C@H]4O)[C@H](CC[C@@H]4[C@@H]3CC[C@]3(C)[C@@H](C5=CC(=O)OC5)CC[C@]43O)C2)[C@H](O)[C@H](O)[C@H]1O [ANTIAROSIDE F] | 1.42 | 3.17 | 140 | 618 | 6 | 5.8 |  | 
7 | C[C@@H]1O[C@@H](O[C@H]2CC[C@]3(C=O)[C@H]4CC[C@]5(C)[C@@H](C6=CC(=O)OC6)CC[C@]5(O)[C@@H]4CC[C@]3(O)C2)[C@H](O)[C@H](O)[C@H]1O[C@@H]1O[C@H](CO)[C@@H](O)[C@H](O)[C@H]1O [CONVALLOSIDE] | 0.25 | 1 | 443 | 292 | 20 | 9 |  | 
8 | C[C@]12CC[C@H](O)C[C@@]1(O)CC[C@@H]1[C@@H]2CC[C@]2(C)[C@@H]([C@]3(O)COC(=O)C3)CC[C@]12O [ANTIAROTOXININ A] | 0.1 |  | 367 |  | 1000 |  |  | 
9 | C[C@H]1O[C@H](O[C@H]2CC[C@]3(C=O)[C@H]4C[C@@H](O)[C@]5(C)[C@@H](C6=CC(=O)OC6)CC[C@]5(O)[C@@H]4CC[C@]3(O)C2)[C@H](O)[C@H](O)[C@H]1O | 0.5 | 2 | 220 | 200 | 10 | 15 |  | 
10 | C[C@@H]1O[C@H](O[C@@H]2CC[C@]3(C=O)[C@H]4CC[C@]5(C)[C@@H](C6=CC(=O)OC6)CC[C@]5(O)[C@@H]4CC[C@]3(O)C2)[C@H](O)[C@H](O)[C@H]1O [ANTIAROSIDE C] | 2.75 | 4 | 208 | 229 | 15 | 9.7 |  | 
11 | C[C@H]1O[C@H](O[C@H]2CC[C@]3(C=O)[C@H]4CC[C@]5(C)[C@@H](C6=CC(=O)OC6)CC[C@]5(O)[C@@H]4CC[C@]3(O)C2)[C@H](O)[C@H](O[C@@H]2O[C@H](CO)[C@@H](O)[C@H](O)[C@H]2O)[C@@H]1O [GLUCOSTROPHALLOSIDE] | 0.25 | 1 | 489 | 350 | 10 | 10 |  | 
12 | C[C@H]1O[C@@H](O[C@H]2CC[C@]3(C=O)[C@H]4CC[C@]5(C)[C@@H](C6=CC(=O)OC6)CC[C@]5(O)[C@@H]4CC[C@]3(O)C2)[C@H](O)[C@H](O)[C@H]1O [DESGLUCOCHEIROTOXIN] | 0.05 | 0.5 | 300 | 300 | 50 | 10 |  | 
13 | CO[C@H]1[C@@H](O[C@H]2CC[C@]3(C=O)[C@H]4CC[C@]5(C)[C@@H](C6=CC(=O)OC6)CC[C@]5(O)[C@@H]4CC[C@]3(O)C2)O[C@H](C)[C@@H](O)[C@H]1O (stereo in doubt; 18) [STROPHATHOJAVOSIDE] | 0.25 | 1 | 567 | 200 |  | 5 | 10 | 
14 | C[C@@H]1O[C@@H](O[C@H]2C[C@@H](O)[C@]3(CO)[C@H]4[C@H](O)C[C@]5(C)[C@@H](C6=CC(=O)OC6)CC[C@]5(O)[C@@H]4CC[C@]3(O)C2)[C@H](O)[C@H](O)[C@H]1O [OUABAIN] | 0.05 | 0.05 | 775 | 249 | 20 | 20 |  | 
15 | C[C@H]1O[C@H](O[C@H]2CC[C@]3(C(=O)O)[C@H]4C[C@@H](O)[C@]5(C)[C@@H](C6=CC(=O)OC6)CC[C@]5(O)[C@@H]4CC[C@]3(O)C2)[C@H](O)[C@H](O)[C@H]1O [ANTIAROSIDE H] | 7.5 | 8.33 | 144 | 260 | 7.5 | 9.7 |  | 
16 | C[C@H]1O[C@@H](O[C@H]2CC[C@]3(C)[C@H]4CC[C@]5(C)[C@@H](C6=CC(=O)OC6)CC[C@]5(O)[C@@H]4CC[C@]3(O)C2)[C@H](O)[C@H](O)[C@H]1O [ANTIAROSIDE A] | 0.1 | 0.083 | 158 | 150 | 4.3 | 2 |  | 
17 | C[C@@H]1O[C@H](O[C@H]2CC[C@]3(CO)[C@H]4CC[C@]5(C)[C@@H](C6=CC(=O)OC6)CC[C@]5(O)[C@@H]4CC[C@]3(O)C2)[C@H](O)[C@H](O)[C@H]1O [CONVALLATOXOL] | 0.1 | 0.25 | 138 | 625 | 5 | 20 |  | 
18 | C[C@H]1O[C@H](O[C@H]2CC[C@]3(C=O)[C@H]4C[C@@H](O)[C@]5(C)[C@@H](C6=CC(=O)OC6)CC[C@]5(O)[C@@H]4CC[C@]3(O)C2)[C@H](O)[C@H](O)[C@@H]1O [ANTIALLOSIDE] | 0.25 |  | 350 |  | 80 |  |  | 
19 | CO[C@H]1[C@@H](O[C@H]2CC[C@]3(C=O)[C@H]4C[C@@H](O)[C@]5(C)[C@@H](C6=CC(=O)OC6)CC[C@]5(O)[C@@H]4CC[C@]3(O)C2)O[C@H](C)[C@@H](O)[C@@H]1O [TOXICARIOSIDE B] | 0.1 |  | 163 |  | 10 |  |  | 
20 | CO[C@H]1[C@@H](O[C@H]2CC[C@]3(C=O)[C@H]4CC[C@]5(C)[C@@H](C6=CC(=O)OC6)CC[C@]5(O)[C@@H]4CC[C@]3(O)C2)O[C@H](C)[C@@H](O)[C@H]1O (stereo in doubt; 20) [STROPHATHOJAVOSIDE] | 0.5 | 0.5 | 225 | 350 |  |  | 2.5 | 4
21 | C[C@@H]1O[C@@H](O[C@H]2CC[C@@]3(CO)[C@H](CC[C@@H]4[C@@H]3CC[C@]3(C)[C@@H](C5=CC(=O)OC5)CC[C@]43O)C2)[C@H](O)[C@H](O)[C@H]1O[C@@H]1O[C@H](CO)[C@@H](O)[C@H](O)[C@H]1O [ANTIAROSIDE B] | 0.38 | 0.075 | 373 | 382 | 5 | 100 |  | 
22 | C[C@@H]1O[C@@H](O[C@H]2CC[C@]3(C=O)[C@H]4CC[C@]5(C)[C@@H](C6=CC(=O)OC6)CC[C@]5(O)[C@@H]4CC[C@]3(O)C2)[C@H](O)[C@H](O)[C@H]1O [CONVALLATOXIN] | 0.1 | 0.125 | 467 | 300 | 10 | 8 |  | 
23 | C[C@]12[C@H](O)C[C@H]3[C@@H](CC[C@]4(O)CCCC[C@]34C=O)[C@@]1(O)CC[C@@H]2C1=CC(=O)OC1 [ANTIARIGENIN] | 0.05 |  | 121 |  | 20 |  |  | 
